Laboratory results from ChEMBL document CHEMBL2177002, “Antifungal spectrum, in vivo efficacy, and structure-activity relationship of ilicicolin h” (ACS Med Chem Lett, 2012).
In brackets after ≈: the same amount, converted by molar mass. Activity calls are given as the source filed them. The calls are words filed in the database; no cut-off is given here.

Tests used:
[1] = Inhibition of Saccharomyces cerevisiae MY 2141 electron transport protein complex 2/3 using succinate as substrate assessed as decrease in oxygen consumption measured for 3 mins
[2] = Half life in mouse; assay type: ADME, organism-based; details: in vivo
[3] = tested on: Candida albicans; assay: Antifungal activity against Candida albicans after 24 hrs by NCCLS broth microdilution method in presence of 10% mouse plasma; assay type: functional
[4] = Inhibition of Saccharomyces cerevisiae MY 2141 electron transport protein complex 4 using ascorbate/TMPD as substrate assessed as decrease in oxygen consumption measured for 3 mins
[5] = tested on: Candida albicans; assay: Ratio of MIC for Candida albicans 10 harboring cytochrome b S20I mutant to MIC for wild type Candida albicans; assay type: functional
[6] = tested on: Candida albicans; assay: Antifungal activity against Candida albicans MY 1055 in glucose-based medium after 24 hrs by NCCLS broth microdilution method; assay type: functional; details: MY 1055, 24 h
[7] = tested on: Cryptococcus neoformans; assay: Antifungal activity against Cryptococcus neoformans MY 2061 infected in DBA/2 mouse assessed as reduction in spleen fungal burden at 100 mg/kg, ip bid; assay type: functional, organism-based; set-up: dose 100 mg/kg
In short: (§1)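 Mice with disseminated C. neoformans MY2061 infection (8 × 10⁵ cfu/mouse). Dosed twice daily at 100 or 50 mg/kg, oral or intraperitoneal, in 5% aqueous DMSO. Spleen burden measured as log cfu/g of spleen and compared by Excel t test (p < 0.05).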

[8] = tested on: Candida albicans; assay: Antifungal activity against Candida albicans MY 1055 infected in DBA/2 mouse assessed as reduction in kidney fungal burden administered as ip tid; assay type: functional; details: MY 1055, Kidney
[9] = Oral bioavailability in mouse; assay type: ADME, organism-based; details: in vivo
[10] = Inhibition of rhesus monkey liver NADH:cytochrome c oxidoreductase; set-up: species or system Macaca mulatta
[11] = tested on: Candida albicans; assay: Ratio of MIC for Candida albicans 4 harboring cytochrome b G37S mutant to MIC for wild type Candida albicans; assay type: functional
[12] = tested on: Nakaseomyces glabratus; assay: Antifungal activity against Candida glabrata CLY 574 after 24 hrs by NCCLS broth microdilution method; assay type: functional; details: CLY 574, 24 h
[13] = Inhibition of Candida albicans MY 1055 NADH:cytochrome c oxidoreductase; details: read-out: IC50
[14] = tested on: Cryptococcus neoformans; assay: Antifungal activity against Cryptococcus neoformans H 99 after 40 hrs by NCCLS broth microdilution method; assay type: functional; details: H 99, 40 h
[15] = tested on: Candida albicans; assay: Ratio of MIC for Candida albicans 1 harboring cytochrome b G37C mutant to MIC for wild type Candida albicans; assay type: functional
[16] = Inhibition of ubiquinol:cytochrome c reductase in presence of 50% mouse plasma; assay type: cell-free
In short: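 Cytochrome c reductase assay run with mouse plasma added at increasing percentages, up to 50%, to gauge the effect of plasma protein binding on inhibition.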

[17] = tested on: Candida albicans; assay: Antifungal activity against Candida albicans MY 1055 infected in DBA/2 mouse assessed as reduction in kidney fungal burden administered as po bid for 2 days post infection measured after 4 days; assay type: functional; details: MY 1055, Kidney
In short: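 DBA/2 mice infected intravenously with 5.4 × 10⁴ cfu of C. albicans MY1055. Dosed orally twice daily for 2 days in 10% aqueous DMSO at 50, 25, 12.5 and 6.25 mg/kg. Kidney Candida burden determined 4 days after infection and compared with vehicle-treated controls by Excel t test (p < 0.05). ED90 is the dose giving 90% reduction of kidney C. albicans.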

[18] = tested on: Saccharomyces cerevisiae; assay: Antifungal activity against Saccharomyces cerevisiae MY 2141 in glucose-based medium after 24 hrs by NCCLS broth microdilution method; assay type: functional; details: MY 2141, 24 h
[19] = tested on: Candida albicans; assay: Antifungal activity against Candida albicans MY 1055 in glycerol-based medium after 24 hrs by NCCLS broth microdilution method; assay type: functional; details: MY 1055, 24 h
[20] = tested on: Candida albicans; assay: Ratio of MIC for Candida albicans 5 harboring cytochrome b G37D mutant to MIC for wild type Candida albicans; assay type: functional
[21] = tested on: Candida albicans; assay: Antifungal activity against Candida albicans MY 1055 infected in DBA/2 mouse assessed as reduction in kidney fungal burden administered as iv tid after 24 hrs; assay type: functional; details: MY 1055, Kidney
In short: (§2)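 Abbreviated 24 h version of the disseminated C. albicans kidney-burden model in mice. Dosing intravenous, thrice daily, at total doses of 50 or 25 mg/kg/day. Kidney burden compared with controls by Excel t test (p < 0.05). ED90 expressed as mg/kg/day.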

[22] = tested on: Candida albicans; assay: Ratio of MIC for Candida albicans 9 harboring cytochrome b G37D mutant to MIC for wild type Candida albicans; assay type: functional
[23] = tested on: Aspergillus flavus; assay: Antifungal activity against Aspergillus flavus MF 383 after 24 hrs by NCCLS broth microdilution method; assay type: functional, organism-based
[24] = tested on: Candida albicans; assay: Ratio of MIC for Candida albicans 8 harboring cytochrome b G37S mutant to MIC for wild type Candida albicans; assay type: functional
[25] = tested on: Candida albicans; assay: Ratio of MIC for Candida albicans 11 harboring cytochrome b G37C mutant to MIC for wild type Candida albicans; assay type: functional
[26] = Inhibition of bovine ubiquinol-cytochrome c reductase after 2 mins by stopped flow rapid scanning spectroscopy; set-up: species or system Bos taurus
[27] = tested on: Candida albicans; assay: Antifungal activity against Candida albicans SC 53124 after 24 hrs by NCCLS broth microdilution method; assay type: functional; details: SC 53124, 24 h
[28] = tested on: Candida albicans; assay: Antifungal activity against fluconazole-resistant Candida albicans MY 2301 after 24 hrs by NCCLS broth microdilution method; assay type: functional; details: MY 2301, 24 h
[29] = tested on: Pichia kudriavzevii; assay: Antifungal activity against Candida krusei CLY 549 after 24 hrs by NCCLS broth microdilution method; assay type: functional; details: CLY 549, 24 h
[30] = tested on: Candida albicans; assay: Antifungal activity against Candida albicans MY 1055 infected in DBA/2 mouse assessed as reduction in kidney fungal burden at 25 to 50 mg/kg, iv tid after 24 hrs; assay type: functional, organism-based; in short: as §2
[31] = tested on: Candida albicans; assay: Antifungal activity against Candida albicans MY 1055 assessed as inhibition of whole cell oxygen consumption at 0.003 ug/mL after 15 mins; assay type: functional; details: MY 1055, 0.25 h
[32] = tested on: Candida parapsilosis; assay: Antifungal activity against Candida parapsilosis ATCC 22019 after 24 hrs by NCCLS broth microdilution method; assay type: functional; details: Lodderomyces parapsilosis, ATCC 22019, 24 h
[33] = Inhibition of rat liver NADH:cytochrome c oxidoreductase
[34] = tested on: Candida albicans; assay: Ratio of MIC for Candida albicans 14 harboring cytochrome b G37S mutant to MIC for wild type Candida albicans; assay type: functional
[35] = tested on: Cryptococcus neoformans; assay: Antifungal activity against Cryptococcus neoformans MY 2061 infected in DBA/2 mouse assessed as reduction in spleen fungal burden at 50 mg/kg, po bid; assay type: functional, organism-based; set-up: dose 50 mg/kg; in short: as §1
[36] = Inhibition of Saccharomyces cerevisiae MY 2141 NADH:cytochrome c oxidoreductase
[37] = tested on: Candida albicans; assay: Ratio of MIC for Candida albicans 12 harboring cytochrome b Q22E mutant to MIC for wild type Candida albicans; assay type: functional
[38] = tested on: Cryptococcus neoformans; assay: Antifungal activity against Cryptococcus neoformans MY 2061 after 40 hrs by NCCLS broth microdilution method; assay type: functional; details: MY 2061, 40 h
[39] = Inhibition of Saccharomyces cerevisiae MY 2141 electron transport protein complex 1/3 using NADH as substrate assessed as decrease in oxygen consumption measured for 3 mins
[40] = Inhibition of Saccharomyces cerevisiae MY 2141 electron transport protein complex 1/3 using ethanol as substrate assessed as decrease in oxygen consumption measured for 3 mins
[41] = tested on: Clavispora lusitaniae; assay: Antifungal activity against Candida lusitaniae MY 1396 after 24 hrs by NCCLS broth microdilution method; assay type: functional; details: MY 1396, 24 h
[42] = Clearance in mouse; assay type: ADME, organism-based; details: in vivo

C/C=C/[C@@H]1[C@H]2C[C@@H](C)CC[C@@H]2C(C)=C[C@H]1C(=O)c1c(O)c(-c2ccc(O)cc2)c[nH]c1=O [ILICICOLIN H]
IC50 [1]: 1 µg/mL (≈ 2.31 µM)
half-life [2]: 2.5 h
MIC [3]: > 1 µg/mL
IC50 [4]: > 10 µg/mL
Ratio [5]: 250
MIC [6]: > 50 µg/mL
Activity [7]: Active
ED90 [8]: 0.01 mg/kg
bioavailability [9]: 72%
IC50 [10]: 0.5 µg/mL (≈ 1.15 µM)
Ratio [11]: 250
MIC [12]: 0.01 µg/mL (≈ 0.0231 µM)
IC50 [13]: 1.85 nM
MIC [14]: 0.1 µg/mL (≈ 0.231 µM)
Ratio [15]: 250
inhibition [16]: inactive
ED90 [17]: 15.4 mg/kg
MIC [18]: > 50 µg/mL
MIC [19]: 0.025 µg/mL (≈ 0.0577 µM)
Ratio [20]: 250
ED90 [21]: 22.3 mg/kg/day
Ratio [22]: 250
Activity [23]: inactive
Ratio [24]: 250
Ratio [25]: 250
IC50 [26]: 200 nM
MIC [27]: 0.01 µg/mL (≈ 0.0231 µM)
MIC [28]: 0.04 µg/mL (≈ 0.0923 µM)
MIC [29]: 0.01 µg/mL (≈ 0.0231 µM)
Activity [30]: Active
inhibition at 0.003 µg/mL [31]: 100%
MIC [32]: 0.01 µg/mL (≈ 0.0231 µM)
IC50 [33]: 1.5 µg/mL (≈ 3.46 µM)
Ratio [34]: 250
Activity [35]: Active
IC50 [36]: 2.31 nM
Ratio [37]: 250
MIC [38]: 0.1 µg/mL (≈ 0.231 µM)
IC50 [39]: 0.08 µg/mL (≈ 0.185 µM)
IC50 [40]: 0.008 µg/mL (≈ 0.0185 µM)
MIC [41]: 0.01 µg/mL (≈ 0.0231 µM)
clearance [42]: 16 mL/min/kg
